# Assay outcomes deposited in PubChem by The Scripps Research Institute Molecular Screening Center.
# M1 ag parental: M1 agonist counterscreen hit in parental CHO-K1 cells; Fluo-8 calcium fluorescence; scaled to maximal ATP response, vehicle zero; activation, % at 3 µM; hit rate 0.48% among 360,000; AID 602248; in the data active means activation above about 15%;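 further: untransfected CHO-K1 host cells lacking M1 receptor as counterscreen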
# TRPN1 ag: zebrafish TRPN1 (NompC) channel agonism; activation, % at 3 µM; hit rate 0.18% among 220,000; HEK293 zebrafish TRPN1-YFP, Fluo-8 calcium fluorescence; 100% = response to 87 µM carbachol;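 active means activation above its plate's cutoff, the mean activation of test wells on that plate plus 3 SD, cut at about 19% in these data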;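 further: 0% = DMSO alone and 100% = 87 µM carbachol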
#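 Material – zebrafish TRPN1-YFP in HEK293 cells · Doses – 3 µM single point · Schedule – dye 1 h 37 °C plus 30 min RT · Signal – Fluo-8 calcium fluorescence, excitation 470-495 nm, emission 515-575 nm · Read-out – % activation versus carbachol response · Control set – carbachol high, DMSO low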
# CHO-K1 Ca PAM: nonselective activator or artifact in parental CHO-K1 calcium assay; ATP EC20, Fluo-8 calcium fluorescence; 0% at ATP EC20, 100% at ATP max; activation, % at 3 µM; hit rate 0.02% among 360,000; AID 602247;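 active means activation above the run cutoff, the mean activation of all test compounds plus 3 SD, cut at about 40% in these data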;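 further: peak over basal fluorescence ratio in a 140 s read after ATP addition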
# CHO-K1 Ca antag: counter-screen for M1 antagonists: effect in parental CHO-K1 cells; ATP-induced calcium, Fluo-8 fluorescence; inhibition, % at 3 µM; hit rate 0.6% among 360,000; AID 602250;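 active means inhibition above a per-plate cutoff, the plate's mean sample inhibition plus 3 SD, cut at about 24% in these data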;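 further: 0% = DMSO plus EC80 ATP and 100% = DMSO alone without ATP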
# TRPML3 ag: agonists of human TRPML3 channel. activation, % at 3 µM. hit rate 0.29% among 220,000. HEK293 TRPML3-YFP, Fluo-8 calcium fluorescence; 100% = the carbachol control signal;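 active means activation above its plate's cutoff, the mean activation of the plate's test wells plus 3 SD, cut at about 12% in these data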;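 further: 0% = DMSO only wells and 100% = carbachol wells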
# Target sequence (Q8TDD5 whole entry, looked up): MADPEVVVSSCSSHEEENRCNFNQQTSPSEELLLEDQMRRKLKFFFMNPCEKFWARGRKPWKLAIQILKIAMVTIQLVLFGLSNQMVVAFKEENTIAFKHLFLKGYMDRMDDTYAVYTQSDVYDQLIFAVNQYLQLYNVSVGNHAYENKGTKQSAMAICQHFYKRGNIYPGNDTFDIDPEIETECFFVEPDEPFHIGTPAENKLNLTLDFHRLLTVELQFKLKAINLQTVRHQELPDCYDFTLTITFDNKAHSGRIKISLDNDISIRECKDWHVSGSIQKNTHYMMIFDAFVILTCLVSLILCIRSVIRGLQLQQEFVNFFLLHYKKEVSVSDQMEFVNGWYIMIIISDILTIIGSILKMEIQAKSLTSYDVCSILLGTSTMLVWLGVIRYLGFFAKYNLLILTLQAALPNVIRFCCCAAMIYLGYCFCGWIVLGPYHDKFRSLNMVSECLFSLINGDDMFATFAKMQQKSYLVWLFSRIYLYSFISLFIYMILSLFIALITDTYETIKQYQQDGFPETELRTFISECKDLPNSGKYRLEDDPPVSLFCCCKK
#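 Test system – HEK293 line with stable expression of human TRPML3-YFP channel · Control set – carbachol 87 µM final as high control (100%), DMSO as low control (0%) · Signal – Fluo-8 calcium dye fluorescence, ex 470-495, em 515-575 nm · Incubation – 1-h 37 °C dye load, 5-s basal, 120-s post-compound reads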
# Numbers without * were called inactive; nt = no result shown. Most compounds without a hit are left out; they make up all but 1.2% or so of the library.
SMILES,M1 ag parental,TRPN1 ag,CHO-K1 Ca PAM,CHO-K1 Ca antag,TRPML3 ag
CCCC1(C(=O)OC)NC(c2ccc(OC)c(OC)c2)C2C(=O)N(c3ccc4c(c3)OCO4)C(=O)C21 (centres undefined),0,2,-6,15,1
CCNC(=O)c1ccc(C23CC4CC(CC(C4)C2)C3)o1,15*,0,9,-2,0
C=Cc1ccc(Cn2c(C)c(C(=O)NCc3ccc(C#N)cc3)sc2=O)cc1,8,nt,34,-8,nt
O=C1NC[C@@H](CCCCN2CCN(Cc3ccccc3)C(=O)C2=O)N(Cc2ccccc2)C1=O,1,nt,2,-11,nt
Cc1cc(/C=C2\SC(=S)N(Cc3ccco3)C2=O)c(C)n1-c1cccnc1,2,2,8,-2,1
CCN1C(=O)/C(=C/c2ccc(N3CCCC3)cc2)NC1=S,57*,42*,-5,49*,11
CCOC(=O)C1=CCN(S(=O)(=O)c2ccc(Br)cc2)C1c1ccccc1 (centres undefined),1,nt,-5,20,nt
Cn1c(=O)c2c(nc(CN3CCN(CCO)CC3)n2Cc2cccc3ccccc23)n(C)c1=O,0,1,-8,26*,1
CCOC(=O)COn1c(SCC(=O)OCC)nc2ccccc2c1=O,1,0,-9,26*,0
C/C(=N\NC(=O)CSc1nc(C)cc(C)n1)c1cccc([N+](=O)[O-])c1,0,0,41*,-13,0
Cc1cn([C@H]2C[C@H](O)[C@@H](CNCc3cccc(OC4CCCC4)c3)O2)c(=O)[nH]c1=O,1,nt,14,-18,nt
Cc1cc2n(n1)C(c1sccc1C)Nc1ccccc1-2 (centres undefined),0,-1,-7,17,0
CN1CCN(CCc2nc3cc(NC(=O)COc4ccc(Cl)cc4)ccc3n2C)CC1,-1,nt,-4,26*,nt
O=C1NC(=O)C2(N1)c1ccccc1-c1ccccc12,4,nt,2,6,nt
CC1Cc2cc(S(=O)(=O)N3CCC(C(=O)N4CCN(c5ccccc5F)CC4)CC3)ccc2N1C(=O)C1CC1 (centres undefined),10,nt,-30,29*,nt
Cc1cc(/C=C(\C#N)C(=O)Nc2ccc(F)cc2)c(C)n1-c1ccc(N2CCOCC2)c([N+](=O)[O-])c1,1,0,16,-8,0
Cc1ccc(NS(=O)(=O)c2ccc3c(c2)n(C)c(=O)n3C)c(C)c1,18*,nt,25,0,nt
CNc1nc(Oc2ccccc2C(=O)OC)nc(SC)n1,-1,0,-8,30*,1
CCOC(=O)c1cnc(-c2ccccc2)nc1N1CC(C)OC(C)C1 (centres undefined),0,-2,25,-22,0
Cc1ccccc1SCC(=O)OCC(=O)Nc1sccc1C(N)=O,16*,14,6,28*,5
O=C(NCc1cccnc1)c1cc(C2CCCCN2S(=O)(=O)c2cccc3cccnc23)on1 (centres undefined),0,nt,0,4,nt
COc1ccc(NC(=O)/C(C#N)=C\c2ccc(N3CCOCC3)o2)cc1,54*,49*,-20,35*,40*
O=C(Nc1cccc(C(F)(F)F)c1)Oc1ccc(Cl)c2cccnc12,16*,12,-33,36*,3
Cc1cc(O)ccc1-c1cccc2nccn12,2,nt,11,-20,nt
COc1cccc(-c2ccc3nccn3c2)c1,0,nt,-14,28*,nt
SMILES,M1 ag parental,TRPN1 ag,CHO-K1 Ca PAM,CHO-K1 Ca antag,TRPML3 ag
O=c1ccoc2ccccc12,8,nt,-1,14,nt
CC(C(=O)Nc1ccc2c(c1)OCO2)c1ccc([N+](=O)[O-])cc1 (centres undefined),7,9,10,-1,5
O=C(O)CCC(=O)N1CCc2cc(S(=O)(=O)NCCc3ccc(Cl)cc3)ccc21,2,nt,12,-15,nt
O=C(CCc1ccccc1)Nc1ccnn1C1CCN(C/C=C/c2ccccc2)CC1,2,nt,10,-13,nt
CN1CCN(C(=O)c2cccc(-c3ccc4nccn4c3)c2)CC1,0,nt,6,-4,nt
CN(Cc1cccs1)C(=O)CCCc1c[nH]c2ccccc12,1,32*,-4,-3,32*
CCOC(=O)Cc1ccc(Nc2nc3cc(-c4sccc4C)sc3c(=O)n2C)cc1,-1,nt,4,-5,nt
Nc1cc(=O)[nH]c(=S)n1-c1ccccc1,0,2,-7,32*,1
CC(=O)N1c2ccc(S(=O)(=O)N3CCC(C(=O)N4CCN(c5cc(Cl)ccc5C)CC4)CC3)cc2CC1C (centres undefined),12,nt,-18,26*,nt
Cc1ccc(S(=O)(=O)NN2C(=O)/C(=C/c3cccs3)SC2=S)cc1,-1,1,-23,26*,0
Nc1ncnc2c1ccn2[C@H]1CN(Cc2ccc3c(c2)OCO3)C[C@@H](COC(=O)c2ccccc2)O1,0,nt,18,-8,nt
O=C(CNC(=O)c1ccc(S(=O)(=O)N2CCCC2)cc1)N/N=C/c1c(Cl)cccc1Cl,20*,-2,-15,21,1
O=C(c1[nH]c(C(F)(F)F)nc1-c1ccccc1)N1CCN(C/C=C/c2ccccc2)CC1,1,nt,15,-17,nt
CCCCn1nc(C(=O)N(C)Cc2nc3ccccc3c(=O)[nH]2)c2ccccc2c1=O,13,nt,4,5,nt
CC(C)C[C@H](NC(=O)c1[nH]cnc1C(=O)Nc1ccc(CNC(=O)OC(C)(C)C)cc1)C(=O)OC(C)(C)C,0,nt,48*,-29,nt
CCOc1ccc(-c2c(C(=O)N/N=C/c3ccco3)nnn2-c2nonc2N)cc1,5,nt,-17,-7,nt
CN(CCCC1CCCC1)C(=O)CCc1nnc(-c2ccccc2)o1,0,-2,19,-10,0
CCCCN1/C(=C/c2ccc3ccccc3[n+]2CC)Sc2ccccc21,19*,52*,7,22,21*
